In ChEMBL document CHEMBL1142719 (J Med Chem, 2005) one finds Ki, Activation and Displacement data, which are given here for four molecules.

The structures appear in SMILES notation.

Experiment [1] addresses T1, Adenosine receptor A2a (Homo sapiens, UniProt P29274). Briefly: Inhibition of [3H]-CGS- 21680 binding to human Adenosine A2A receptor expressed in CHO cells. In kind it is cell-based.
The next experiment has as its target T2, Adenosine receptor A1 (Homo sapiens, UniProt P30542).
T2 sequence (P30542 whole entry): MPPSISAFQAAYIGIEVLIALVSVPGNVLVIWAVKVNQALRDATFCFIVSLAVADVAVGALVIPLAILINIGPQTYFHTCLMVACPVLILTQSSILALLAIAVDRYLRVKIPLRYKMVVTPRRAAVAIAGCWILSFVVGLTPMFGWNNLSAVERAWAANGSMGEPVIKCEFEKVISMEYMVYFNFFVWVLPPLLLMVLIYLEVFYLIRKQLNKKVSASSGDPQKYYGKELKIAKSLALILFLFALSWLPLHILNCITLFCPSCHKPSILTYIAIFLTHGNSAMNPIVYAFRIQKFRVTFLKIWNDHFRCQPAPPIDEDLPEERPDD
Description: Inhibition of [3H]R-PIA binding to human Adenosine A1 receptor expressed in CHO cells. The format is cell-based.

Experiment [2] concerns the target T3, Adenosine receptor A3 (Homo sapiens) (UniProt P0DMS8).
T3 sequence (whole entry): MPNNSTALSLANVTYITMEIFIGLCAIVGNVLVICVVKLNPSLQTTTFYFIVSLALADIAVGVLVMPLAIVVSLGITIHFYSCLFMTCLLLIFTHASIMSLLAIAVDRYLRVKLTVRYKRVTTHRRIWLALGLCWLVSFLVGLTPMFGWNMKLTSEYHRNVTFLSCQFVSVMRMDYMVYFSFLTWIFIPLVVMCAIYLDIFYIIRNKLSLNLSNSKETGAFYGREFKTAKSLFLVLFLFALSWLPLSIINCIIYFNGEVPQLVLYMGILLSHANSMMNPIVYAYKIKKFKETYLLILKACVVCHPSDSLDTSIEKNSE
Briefly: Relative activation of human Adenosine A3 receptor expressed in CHO cells at 10 uM treatment compared to 10 uM Cl-IB-MECA. In kind it is functional, cell-based.

Experiment [3] concerns the target T4, Adenosine receptor A3 (Homo sapiens, UniProt P0DMS8).
T4 sequence (P0DMS8 whole entry): T3 sequence (whole entry)
Briefly: Inhibition of [125I]-AB-MECA binding to human Adenosine A3 receptor expressed in CHO cells. In kind it is cell-based.

Experiment [4] has as its target T5, Adenosine receptor A3 (Rattus norvegicus, UniProt P28647).
T5 sequence (P28647 whole entry): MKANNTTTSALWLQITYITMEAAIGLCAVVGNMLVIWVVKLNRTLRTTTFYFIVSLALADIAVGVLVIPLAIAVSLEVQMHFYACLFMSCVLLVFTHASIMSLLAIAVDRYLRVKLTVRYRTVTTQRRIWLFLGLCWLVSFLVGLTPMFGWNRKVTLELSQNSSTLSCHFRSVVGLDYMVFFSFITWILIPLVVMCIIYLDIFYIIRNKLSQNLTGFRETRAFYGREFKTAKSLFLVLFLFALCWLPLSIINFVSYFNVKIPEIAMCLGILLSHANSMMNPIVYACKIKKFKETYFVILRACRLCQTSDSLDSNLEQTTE
Briefly: Inhibition of [125I]AB-MECA binding to rat Adenosine A3 receptor expressed in CHO cells. The format is cell-based.

Experiment [5] addresses T6, Adenosine receptor A2b (Homo sapiens) (UniProt P29275).
T6 sequence (whole entry): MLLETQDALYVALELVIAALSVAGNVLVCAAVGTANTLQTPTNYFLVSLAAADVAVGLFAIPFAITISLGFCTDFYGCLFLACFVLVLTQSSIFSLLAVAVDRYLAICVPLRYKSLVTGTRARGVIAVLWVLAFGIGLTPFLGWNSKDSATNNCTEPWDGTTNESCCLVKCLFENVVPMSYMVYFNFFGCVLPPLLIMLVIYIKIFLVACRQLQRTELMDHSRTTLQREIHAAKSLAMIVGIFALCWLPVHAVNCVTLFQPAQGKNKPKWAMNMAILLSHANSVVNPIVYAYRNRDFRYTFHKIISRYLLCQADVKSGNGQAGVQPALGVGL
Description: Relative activation of human Adenosine A2B receptor at 10 uM treatment compared to 10 uM Cl-IB-MECA. In kind it is functional.

Experiment [6] has as its target T1, Adenosine receptor A2a. Description: Displacement of [3H]-CGS- 21680 from human Adenosine A2A receptor expressed in CHO cells at 10 uM. The format is cell-based. An outline of the steps:
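Human A2A receptor stably expressed in adherent CHO cells. Competition binding used [3H]CGS 21680 as the radioligand.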
In general terms: In a radioligand displacement assay an active substance lowers the binding of a labelled ligand.

T1 sequence (P29274 whole entry): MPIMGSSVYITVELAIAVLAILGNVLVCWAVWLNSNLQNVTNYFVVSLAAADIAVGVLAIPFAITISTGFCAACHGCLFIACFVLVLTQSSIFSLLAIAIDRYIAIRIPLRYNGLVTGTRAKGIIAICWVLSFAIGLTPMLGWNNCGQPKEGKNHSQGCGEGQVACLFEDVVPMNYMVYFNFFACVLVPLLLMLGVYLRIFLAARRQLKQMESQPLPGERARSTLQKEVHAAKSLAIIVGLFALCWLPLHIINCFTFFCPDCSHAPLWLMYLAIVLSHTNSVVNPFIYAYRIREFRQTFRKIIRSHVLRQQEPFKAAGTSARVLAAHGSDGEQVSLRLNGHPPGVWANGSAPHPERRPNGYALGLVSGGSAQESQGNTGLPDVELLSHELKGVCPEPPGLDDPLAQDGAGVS

Usually Ki stands for a dissociation constant, usually derived from enzyme kinetics or from competition with a known ligand. High values mean a looser hold on the target, low ones a stronger hold on the target. For the molecule `CNC(=O)[C@]12C[C@@H]1[C@@H](n1cnc3c(NCc4cccc(Br)c4)nc(Cl)nc31)[C@H](O)[C@@H]2O`, the Ki stood at 1.3 µM at Adenosine receptor A2a [1], 0.27 µM on Adenosine receptor A1, 0.00038 µM at Adenosine receptor A3 [3] and 0.00076 µM at Adenosine receptor A3 [4]. Moreover, the Activation in experiment [2] is 100%; in experiment [5] it was 38%.
Take `CNC(=O)[C@]12C[C@@H]1[C@@H](n1cnc3c(NCC(c4ccccc4)c4ccccc4)nc(Cl)nc31)[C@H](O)[C@@H]2O`: the Ki is 1.6 µM at Adenosine receptor A2a [1], 1.3 µM at Adenosine receptor A1, 0.00069 µM on Adenosine receptor A3 [3] and 0.01 µM at Adenosine receptor A3 [4]. The Activation in experiment [2] is 107%; in experiment [5], 46%.
Turning to `CNc1ncnc2c1ncn2[C@@H]1O[C@H](CO)[C@@H](O)[C@H]1O`, the Ki at Adenosine receptor A1 came out at 6 µM; on Adenosine receptor A3 [3], 0.0093 µM; on Adenosine receptor A3 [4], 6.4 µM. Besides, the Displacement on Adenosine receptor A2a [6] stood at 17%. Also, in experiment [5], the Activation turned out to be 16%.
Consider `CNC(=O)[C@]12C[C@@H]1[C@@H](n1cnc3c(NCc4cc(Cl)ccc4OCc4ccccc4)nc(Cl)nc31)[C@H](O)[C@@H]2O`, for which the Ki came out at 0.85 µM on Adenosine receptor A2a [1], 1.2 µM on Adenosine receptor A1, 0.0052 µM at Adenosine receptor A3 [3] and 0.011 µM at Adenosine receptor A3 [4]. Further, the Activation was 110% in experiment [2] and 49% in experiment [5].
